# Screening data as filed in PubChem BioAssay.
# Cl transport mod: KCC2 cotransporter modulators, thallium flux, primary screen, cell-based, HEK293 KCC2, FluoZin-2 fluorescence, MLSMR; KCC2 cells, thallium flux FluoZin-2 fluorescence; B-score of Tl+ flux slope (higher = more flux/activation; lower = inhibition) at 10 µM; hit rate 2.2% among 190,000;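 active = thallium flux slope and its plate-corrected score both differing from the plate sample mean at a set confidence after two filtering rounds, in either direction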;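 also: slope of fluorescence scaled to starting intensity during 10 to 20 s after thallium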
# KCNQ1 pot: potentiators or activators of KCNQ1 channel, primary screen, cell-based, thallium flux, high-throughput; CHO-K1 KCNQ1, thallium flux FluxOR fluorescence; stronger effect = higher value; B-score at 10 µM; Potassium voltage-gated channel subfamily KQT member 1 (Homo sapiens), P51787; hit rate 0.35% among 310,000; AID 2648, 2010;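 active = fluorescence ratio B-score, a plate-corrected score, at least three library SD, with initial intensity B-score within 5 SD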
#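 assay system = CHO-K1 cells stably expressing KCNQ1 | medium = assay buffer, equal DMSO in all wells | timing = 37 °C overnight plating, 90-min dark dye load, 20-min compound pretreatment | measured by = kinetic FluxOR thallium fluorescence, 10-s 1-Hz baseline, 110-s post-stimulus read | measure = fluorescence change relative to baseline, converted to B score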
# Mot1-301 SUMO: yeast Mot1-301 growth rescue at high temperature, primary screen, SUMOylation pathway inhibitor project, S. cerevisiae, ATP luminescence, 38.5C. growth rescue, % at 18.8 µM. hit rate 1% among 320,000. S. cerevisiae Mot1-301 growth rescue; percent above DMSO median, 100 means doubled;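 active = every valid replicate shows activation above 250% relative to neutral control wells; inactive = the rest, any valid replicate at or below 250%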
# AI-2 QS mod: Vibrio harveyi AI-2 quorum sensing modulators, primary screen, JMH597 strain, luminescence/OD600 ratio | Vibrio harveyi JMH597 AI-2 luminescence/OD600 ratio, 9 h; stronger effect = lower value; strain lacks LuxN and CqsS sensors; 0 = neutral-control median | activity change, % at 7.5 µM | hit rate 0.4% among 300,000; in the data active = activity change below about -75%, passing the limit was not always enough;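 also: luminescence divided by OD600 gain over 9 h not by final OD600 alone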
# hERG rescue: hERG rescue from dofetilide block, primary screen, cell-based, CHO-hERG, FluxOR thallium flux, dofetilide IC70; Voltage-gated inwardly rectifying potassium channel KCNH2 (Homo sapiens), Q12809; dofetilide IC70 present; activation (rescue from dofetilide block), less the hit threshold, % at 10 µM; hit rate 0.51% among 310,000; AID 1511, 2009;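 active = activation above the mean of controls blocked by dofetilide plus 5 SD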;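 also: thallium influx through hERG after potassium depolarization seen as dye fluorescence rise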
# Target sequence (Q12809 whole entry, looked up): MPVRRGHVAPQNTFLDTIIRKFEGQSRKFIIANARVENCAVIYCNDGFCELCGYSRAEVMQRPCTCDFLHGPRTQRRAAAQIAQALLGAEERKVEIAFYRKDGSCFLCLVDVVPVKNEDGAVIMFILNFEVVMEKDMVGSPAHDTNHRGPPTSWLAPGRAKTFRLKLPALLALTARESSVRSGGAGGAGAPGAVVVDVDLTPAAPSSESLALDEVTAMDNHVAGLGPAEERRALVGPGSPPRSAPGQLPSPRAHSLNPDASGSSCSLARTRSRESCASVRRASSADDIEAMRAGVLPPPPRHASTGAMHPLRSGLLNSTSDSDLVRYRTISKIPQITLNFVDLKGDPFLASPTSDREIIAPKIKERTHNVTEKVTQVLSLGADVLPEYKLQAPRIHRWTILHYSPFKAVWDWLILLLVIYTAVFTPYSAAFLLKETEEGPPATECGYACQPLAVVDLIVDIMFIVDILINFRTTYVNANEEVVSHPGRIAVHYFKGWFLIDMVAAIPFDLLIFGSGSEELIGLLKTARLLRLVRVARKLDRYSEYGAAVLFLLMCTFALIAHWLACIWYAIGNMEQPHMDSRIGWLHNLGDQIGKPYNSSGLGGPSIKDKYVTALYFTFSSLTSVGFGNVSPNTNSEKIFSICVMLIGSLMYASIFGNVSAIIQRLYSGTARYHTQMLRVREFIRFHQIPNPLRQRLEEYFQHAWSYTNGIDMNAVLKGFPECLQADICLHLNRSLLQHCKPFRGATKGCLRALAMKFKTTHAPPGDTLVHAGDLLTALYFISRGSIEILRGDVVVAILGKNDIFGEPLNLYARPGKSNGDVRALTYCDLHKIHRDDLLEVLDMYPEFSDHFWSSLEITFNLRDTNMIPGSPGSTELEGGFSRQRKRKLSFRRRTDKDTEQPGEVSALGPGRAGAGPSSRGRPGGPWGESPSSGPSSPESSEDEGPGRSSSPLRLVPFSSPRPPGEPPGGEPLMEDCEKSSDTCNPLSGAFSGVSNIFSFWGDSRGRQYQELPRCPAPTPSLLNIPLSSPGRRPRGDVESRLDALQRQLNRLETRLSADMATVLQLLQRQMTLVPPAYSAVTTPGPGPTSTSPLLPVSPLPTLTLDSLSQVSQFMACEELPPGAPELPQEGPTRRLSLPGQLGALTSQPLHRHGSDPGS
# KCNQ1 inh: inhibitors of human KCNQ1 channel, primary screen, cell-based, thallium flux, high-throughput. CHO-K1 KCNQ1, FluxOR thallium flux fluorescence; stronger effect = higher value. B-score at 10 µM. hit rate 1.3% among 310,000;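 active = compounds whose thallium flux B-score, printed positive for inhibition, exceeds three library SD while starting fluorescence stays within three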;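 also: channel opened by potassium depolarization with thallium stimulus after 20 min compound exposure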
# A number is an active result; . = inactive; / = not tested or not shown. Hits are enriched below; roughly 4.2% of the tested compounds scored in any of these assays.
SMILES,Cl transport mod,KCNQ1 pot,Mot1-301 SUMO,AI-2 QS mod,hERG rescue,KCNQ1 inh
O=C(O)c1ccc(N/N=C/c2ccc(-c3ccc(Br)cc3)o2)cc1,/,.,.,-96,.,.
CCN(C(=O)c1ccc(S(=O)(=O)N(C)C)cc1)C(C)C(=O)Nc1ccc(C)cc1 (stereo not drawn),/,.,.,.,.,.
Cc1ccc(C2=NOC(c3nnc(-c4ccccc4)o3)C2)cc1 (stereo not drawn),/,8,.,.,.,.
O=C(NCCn1cc(SCc2ccc(F)cc2)c2ccccc21)c1ccccc1F,.,.,.,.,.,11
COc1cccc(N2CCN(c3ncnc4c3[nH]c3ccc(F)cc34)CC2C)c1 (stereo not drawn),.,.,.,.,.,13
CN(C)S(=O)(=O)c1cccc(NC(=S)NC23CC4CC(CC(C4)C2)C3)c1,/,.,.,.,.,.
O=c1oc(-c2ccccc2)cc(Cl)c1Cl,/,.,.,.,.,6
CCCCNC(=S)NC(=O)c1ccc([N+](=O)[O-])cc1,21,10,.,.,.,.
CCSc1nc(O)cc(=O)[nH]1,/,.,.,.,.,.
Cc1ccc(CNc2ccc3c(c2)ncn3C(C)(C)C)cc1,.,.,.,.,.,.
CC(=O)N1N=C(c2cccc(Cl)c2)OC1c1ccc(C(C)C)cc1 (stereo not drawn),.,.,.,.,.,6
CCOc1cc(/C=C2\C(=O)N(Cc3ccc(C)cc3)C(C)=C2C(=O)OC)ccc1O,.,.,.,.,.,7
Cc1ccc(OC(C)C(=O)Nc2ccccc2C(=O)NCc2cccnc2)cc1C (stereo not drawn),/,.,.,.,.,6
Cc1cccc2c1NC(=O)C2(c1ccc(O)cc1)c1ccc(O)cc1,13,.,.,.,.,.
COc1cccc2[nH]c3c(N4CCN(Cc5ccc6c(c5)OCO6)CC4)ncnc3c12,.,.,.,.,.,.
O=C(Cn1nnc(-c2cccc(C(F)(F)F)c2)n1)N1CCCCCC1,.,.,.,.,5.1,.
Nn1c(SCC(=O)Nc2cccc(Br)c2)nnc1C1CC1,/,/,.,/,/,/
Cn1c(=O)n(C)c2cc(N3CCOCC3)c(NC(=O)c3ccc(F)cc3)cc21,/,.,.,.,.,.
C=CCn1c(COc2ccccc2)nnc1SC(C)C(=O)N/N=C/c1cc(Cl)ccc1O (stereo not drawn),.,.,.,.,.,7
CCOC(=O)N1CCN(S(=O)(=O)c2ccc(OCC(=O)OC)c(Cl)c2)CC1,/,.,287,.,.,.
COc1ccccc1NC(=O)c1cccc2c(Br)cccc12,/,.,.,.,.,.
Cc1c(C(=O)NCC2COc3ccccc3O2)oc2ccc(S(=O)(=O)N(C)C3CCCCC3)cc12 (stereo not drawn),.,.,.,.,.,6
CCOc1cccc(OCCOCCOc2ccccc2C(C)=O)c1,.,.,.,.,.,.
Cc1ccc(N2C(=O)c3ccc(C(=O)Nc4cccnc4)cc3C2=O)c(C)c1,.,.,.,.,4.7,.
COc1ccc(NC(=O)c2cccn(CC=C(C)C)c2=O)cc1,.,.,331,.,.,.
SMILES,Cl transport mod,KCNQ1 pot,Mot1-301 SUMO,AI-2 QS mod,hERG rescue,KCNQ1 inh
CCCN(CCC)CCNC(=O)c1cc2c(=O)n(C)c3ccccc3c2n1C,.,.,323.0,.,.,.
O=C(CNC(=O)c1ccc(Cl)cc1Cl)NCC1CCCO1 (stereo not drawn),/,.,.,/,.,.
CCOc1ccc(CCNC(=O)Cn2nc(C)c3c(C)n(-c4ccccc4)nc3c2=O)cc1OCC,/,.,.,.,.,.
Cc1ccc(C)c(SCc2noc(C(=O)NC(C)C)c2C(=O)O)c1,.,9,.,.,.,.
N/C(=N\OC(=O)CC1CCCCC1)c1ccc(Br)cc1,/,.,.,.,.,.
COC(=O)c1cccc(NC(=S)Nc2ccccc2Cl)c1,.,.,.,.,.,.
O=C(OC(C(=O)Nc1cccc(C(F)(F)F)c1)c1ccccc1)C1CCCCC1 (stereo not drawn),.,/,.,/,/,/
CC(C)CCN(C(=O)COc1ccc(C#N)cc1)c1c(N)n(Cc2ccccc2)c(=O)[nH]c1=O,.,.,.,.,.,.
O=C1COc2ccc(C(=O)NC3CC3)cc2N1,.,.,.,/,.,.
O=C(CCl)N(c1ccc(Cl)cc1)c1c[nH]c2ccccc12,.,.,.,.,.,.
O=C(CN1CCN(S(=O)(=O)c2cc(C(F)(F)F)ccc2Cl)CC1)N1CCc2ccccc2C1,/,/,.,/,/,/
C#Cc1ccc([C@@H]2C=C(C(=O)N3CCN(Cc4ccccc4)CC3)O[C@H](OCC)[C@H]2CCCO)cc1,-3.8,.,.,.,.,.
COc1ccc2nc(NC(=O)Cn3cnc4ccccc4c3=O)sc2c1,.,.,.,.,.,.
CCOC(=O)C(=O)Nc1nccs1,.,.,.,.,.,.
CCCC(C(=O)NC(C)(C)C)N(Cc1ccccc1Cl)C(=O)c1snc(C(N)=O)c1N (stereo not drawn),/,.,.,.,.,7
CCC(=O)OCCNc1cc(Sc2nc3ccccc3[nH]2)c2nonc2c1[N+](=O)[O-],.,/,.,/,/,/
Cc1c(Cl)c([N+](=O)[O-])nn1CC(=O)NC(C)c1ccccc1 (stereo not drawn),/,.,.,.,.,.
N#C/C(=C\c1ccc[nH]1)S(=O)(=O)c1ccccc1,.,.,.,.,.,.
O=C(NC(Nc1nc2ccc([N+](=O)[O-])cc2s1)(C(F)(F)F)C(F)(F)F)c1cccnc1,.,.,.,.,.,12
CC(=O)Nc1cc(-c2ccc(Cl)cc2)[nH]n1,/,.,.,.,.,.
COc1ccc(NC(=O)CCCN2C(=O)C(c3ccccc3)Oc3cccnc32)c(OC)c1 (stereo not drawn),/,.,339,.,.,.
COc1ccc(N2CC(C(=O)Nc3ccc(S(=O)(=O)Nc4nccs4)cc3)CC2=O)c(OC)c1 (stereo not drawn),/,/,.,/,/,/
CNc1ccccc1C(=O)OC(C)C(=O)Nc1ccc(Cl)cn1 (stereo not drawn),/,12,.,.,.,.
N#CC(C#N)=C1C=CC=CN1/C(=C\c1ccco1)C(=O)c1ccccc1,.,/,.,/,/,/
N#Cc1c(NC(=O)c2cccnc2)sc2c1CCC2,.,.,/,.,.,.
CCOc1ccc(OC(=O)c2ccc3c(=O)n4c(nc3c2)CCC4)cc1,/,.,.,.,.,.
